PG9 binder: binders of HIV-1 gp120 antibody PG9, primary screen, biochemical, TR-FRET; TR-FRET gp120-PG9 antibody binding; inhibition, % at 6.7 µM; 360,000 compounds, 0.43% hits; HIV-1 gp120 / PG9 antibody interaction; AID 624416, 2012; in the data active = inhibition above about 8.5%
T cruzi inh: inhibitors of intracellular T. cruzi growth, primary screen, luminescence, NIH3T3 host cells | T. cruzi beta-gal in NIH3T3, 90 h | inhibition, % (no concentration beside the values) | 300,000 compounds, 1.4% hits;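 active = mean inhibition across valid replicates above about 55%, limit read from the data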;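 also: signal also drops with host cell toxicity which is not excluded here; 0% = plate median of DMSO wells and 100% = zero luminescence signal; higher percent means less beta-gal luminescence so fewer parasites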
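assay system = mouse NIH/3T3 fibroblasts infected with β-gal-expressing T. cruzi Tulahuen C4 | input = 5,000 NIH/3T3 host cells per well | buffer or medium = DMEM plus 2% FBS | timing = 3 h host attachment, then at least 90 h co-culture | measured by = GalScreen luminescence, 60 min | evaluation = luminescence reflecting intracellular parasite burden, expressed as percent inhibition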
Rev-erbA mod: modulators of Rev-erb alpha DNA binding, primary screen, biochemical, FITC-DNA, fluorescence polarization, uHTS | Nuclear receptor subfamily 1 group D member 1 (Homo sapiens), P20393 | Rev-erbα–FITC-DNA binding, 90 min | activity, % at 10 µM | 370,000 compounds, 0.79% hits | AID 1259318, 2017;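 active = activity above about 14%, limit read from the data; passing the limit was not always enough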;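 also: 0% = DMSO wells with 35 nM protein and 100% = DMSO wells with 750 nM protein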
Target sequence (P20393 whole entry, looked up): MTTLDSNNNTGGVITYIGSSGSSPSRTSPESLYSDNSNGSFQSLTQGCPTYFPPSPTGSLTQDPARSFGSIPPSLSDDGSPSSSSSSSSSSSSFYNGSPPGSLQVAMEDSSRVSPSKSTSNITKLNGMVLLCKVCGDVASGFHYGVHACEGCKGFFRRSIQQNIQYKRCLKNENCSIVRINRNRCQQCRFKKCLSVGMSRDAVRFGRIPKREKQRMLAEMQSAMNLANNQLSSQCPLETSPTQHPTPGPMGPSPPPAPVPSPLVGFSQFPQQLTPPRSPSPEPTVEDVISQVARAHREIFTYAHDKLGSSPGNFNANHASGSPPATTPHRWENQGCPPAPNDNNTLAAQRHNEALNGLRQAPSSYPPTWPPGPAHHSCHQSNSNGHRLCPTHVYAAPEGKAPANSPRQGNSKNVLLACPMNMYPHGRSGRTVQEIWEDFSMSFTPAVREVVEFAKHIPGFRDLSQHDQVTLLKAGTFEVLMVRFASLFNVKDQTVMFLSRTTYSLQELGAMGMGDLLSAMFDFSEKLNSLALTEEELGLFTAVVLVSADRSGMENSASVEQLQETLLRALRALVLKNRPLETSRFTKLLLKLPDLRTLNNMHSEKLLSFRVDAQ
iPSC survival up: enhancers of single-cell hiPSC survival, primary screen, ATPlite luminescence | 100% = ROCK inhibitor wells, 0% = DMSO | survival enhancement, % at 20 µM | 360,000 compounds, 0.044% hits | AID 602274, 2012; in the data active = survival enhancement above about 18%;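 also: cells exposed to compounds for 16 hours before the ATP read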
H9c2 TAG inh: inhibitors of triacylglycerol accumulation, primary screen, cell-based, uHTS, fluorescence, H9c2. H9c2 cells, Nile Red lipid (TAG) fluorescence; cells loaded with 200 µM oleic acid. inhibition, % at 12.5 µM. 230,000 compounds, 0.66% hits. AID 651582, 2012;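 active = pattern-corrected inhibition of lipid staining of at least 50% with the nuclear-stain viability signal not falling by more than 50%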;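 also: 0% = DMSO wells and 100% = triacsin C control wells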
MIN6 prolif: inducers of MIN6 beta-cell proliferation, primary screen, ATP luminescence, uHTS | MIN6 cells proliferation, ATPlite luminescence, 48 h; cells starved in 0.2% serum; 100% = growth in 10% serum | proliferation, % at 10 µM | 330,000 compounds, 0.29% hits | AID 2380, 2010;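 active = compounds whose signal lies at least 3.5 SD above the mean of all wells on their plate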;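 also: 0% = DMSO-treated cells in low-serum medium and 100% = 10% serum control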
The depositor's hits bear a star; x = no result shown. Rows were chosen to be rich in hits. Some 2.9% of all compounds tested hit in one or more screens of this group.

SMILES | PG9 binder | T cruzi inh | Rev-erbA mod | iPSC survival up | H9c2 TAG inh | MIN6 prolif
CCOC(=O)c1c(C)n(C)c2cc(Br)c(C)cc12 | -2.3 | 12.6 | -0.4 | 3.8 | x | 0.3
O=C(CSc1n[nH]c(-c2cccs2)n1)NCc1ccc2c(c1)OCO2 | 2.2 | -12.9 | -2.0 | 1.1 | x | 1.0
N#C/C(=C/c1cn(-c2ccccc2)nc1-c1cccc(OCc2ccccc2)c1)C(=O)NCCCn1ccnc1 | 0.8 | 60.2* | -8.8 | -1.2 | x | 0.0
CC(CNC(=O)CCC(=O)N1CCOc2ccc(Cl)cc21)c1ccccc1 (centres undefined) | 0.0 | 3.0 | 4.7 | -3.7 | -0.3 | 0.3
O=c1[nH]c2ccccc2cc1CN(Cc1cccnc1)S(=O)(=O)c1ccc(Cl)cc1 | -1.4 | 25.8 | 9.0 | -0.6 | x | -2.4
COc1ccc(C(=O)NCC(=O)Nc2ccc(F)cc2)cc1OC | -0.6 | -0.2 | -0.2 | 1.2 | x | -1.6
CCOC(=O)c1c(CSc2ccc(CC)cc2)oc2ccc(O)c(CN(C)C)c12 | 0.5 | 62.5* | -7.0 | 0.0 | x | -6.9
CC(=O)Nc1ccc(/C(C)=N/Nc2nc(Nc3ccccc3)nc(N3CCOCC3)n2)cc1 | -1.1 | 67.0* | -6.1 | -2.8 | 128.8 | -5.2
CCCOc1ccc(CNC(=S)N/N=C/c2ccc([N+](=O)[O-])cc2)cc1 | -0.7 | 61.2* | -1.5 | 1.1 | -45.5 | -2.3
CCOC(=O)CNC(=O)Cc1ccc(Cl)cc1 | -0.3 | -6.7 | -2.6 | -0.5 | -2.1 | 1.7
N#Cc1c(N)nc2c(c1-c1ccc3c(c1)OCO3)CCCCCC2 | 1.3 | 3.7 | -0.8 | -1.3 | 10.1 | -2.2
O=C(Nc1cc([N+](=O)[O-])ccc1N1CCOCC1)c1ccco1 | 0.8 | -2.4 | -3.4 | -0.9 | -4.9 | -0.6
c1ccc(N=Nc2ccc3cccccc2-3)cc1 | -3.4 | -2.5 | 6.5 | 0.7 | 96.3* | -2.2
O=C(NCCN1CCCC1)c1ccc(Cn2c(=S)[nH]c3cc4c(cc3c2=O)OCO4)cc1 | 1.9 | 3.3 | -8.2 | -0.5 | 4.8 | -1.1
Cc1ccc(S(=O)(=O)Nc2nc(C)cc(NCCN)n2)cc1 | -0.3 | 6.5 | -0.2 | 1.7 | x | -2.0
Cn1nnnc1SCCNCc1cccc2ccccc12 | 0.0 | 70.4* | -1.5 | -0.9 | x | -2.5
N=c1c2c(-c3ccccc3)c(-c3ccccc3)n(Cc3ccccc3)c2ncn1CCCn1ccnc1 | -0.1 | 59.7* | 3.3 | -6.0 | x | -6.8
COc1cc(CN(C)CC2CCCN(CCc3ccccc3F)C2)cc(Cl)c1OC (centres undefined) | -0.5 | 57.7* | 5.7 | -0.1 | 13.8 | -3.4
Cc1ccc(S(=O)(=O)c2ccc([N+](=O)[O-])o2)cc1 | -1.1 | x | 1.1 | -1.1 | 76.7* | x
CC(=O)Nc1ccc(C(=O)NNC(=O)c2ccc(Cl)cc2)cc1 | -1.5 | 9.2 | 1.1 | -0.3 | -8.6 | -1.1
C=CCn1cc(Cl)c(=O)n(CC=C)c1=O | -1.9 | 4.2 | 6.3 | -0.3 | x | -0.9
COC(=O)C1=C(C)N(Cc2ccccc2)C(=NCc2cccc(Cl)c2)N[C@H]1c1cccc(F)c1 | x | x | x | -3.1 | 120.2* | -6.1
CC(C)OCC(O)CN (centres undefined) | -0.7 | -10.4 | 3.6 | -1.9 | -4.2 | -5.0
COc1cc(/C=N/NC(N)=S)ccc1OCc1ccc(C)cc1 | 1.7 | 57.7* | 1.4 | -1.3 | 26.2 | -5.8
O=C(Nc1ccncc1)Nc1cccc(Cl)c1Cl | -1.1 | 65.8* | -2.3 | 0.2 | 6.7 | -5.1
SMILES | PG9 binder | T cruzi inh | Rev-erbA mod | iPSC survival up | H9c2 TAG inh | MIN6 prolif
Cc1ccc(CNC(=O)COC(=O)c2ccc(S(=O)(=O)N3CCCCCC3)cc2)cc1 | 2.0 | x | 0.5 | 0.6 | -2.3 | -1.3
C[C@]12CCC(O)CC1=CCC1C2CC[C@]2(C)/C(=N\NC(N)=S)CCC12 (some centres undefined) | -0.1 | 65.8* | 1.6 | 1.5 | x | -6.0
Cc1ccc2oc(C(=O)N(C)Cc3cnccn3)c(C)c2c1 | -1.6 | 32.3 | 8.0 | 0.0 | 16.4 | -0.2
Fc1ccc(Nc2nc(NCc3ccco3)c3ccccc3n2)cc1 | 1.7 | 57.0* | -0.2 | -0.7 | 13.3 | -3.9
CSCCC1NC(=O)N(CC(=O)Nc2c(Cl)cc(Cl)cc2Cl)C1=O (centres undefined) | -1.7 | -0.6 | -1.1 | 0.5 | 10.6 | -0.9
CCN(CC)S(=O)(=O)c1cccc(-n2c(O)c(C=Nc3ccccc3C(=O)O)c3ccccc3c2=O)c1 | 0.6 | 72.2* | -9.0 | -0.3 | -21.3 | -2.5
Oc1cccc2cc(Nc3ccccc3)cnc12 | 0.8 | x | 5.2 | -4.1 | 68.9* | x
CSc1ccc(CN2CCC(C)(Oc3ccccc3)C2)cc1 (centres undefined) | 0.8 | x | 3.6 | -0.8 | -16.7 | x
O=S(=O)(c1ccc(NC(=S)NCCC(c2ccccc2)c2ccccc2)cc1)N1CCOCC1 | -1.0 | 61.5* | 6.6 | 0.0 | -35.3 | -2.7
O=C(Nc1ccccc1)C1CCCN1S(=O)(=O)c1ccc(Br)cc1 (centres undefined) | -1.6 | -15.8 | 7.2 | -0.4 | -5.8 | 4.5
O=C(CN1C2=NCCCN2c2ccccc21)c1ccc([N+](=O)[O-])cc1 | -0.7 | 59.4* | 3.5 | -1.0 | -4.1 | -0.8
O=c1[nH]c2ccccc2cc1CN(Cc1cccnc1)S(=O)(=O)c1ccc([N+](=O)[O-])cc1 | -0.3 | 55.6* | -1.1 | -0.4 | x | 0.7
CCC(=O)N1CCN(c2cc(N3CCN(C)CC3)c(F)cc2[N+](=O)[O-])CC1 | 1.4 | 69.0* | 0.2 | -1.6 | x | 1.9
O=C(C1CCN(Cc2ccc(OCc3ccccc3)cc2)CC1)N1CCCC1 | 2.9 | -4.1 | 2.2 | -3.0 | 24.1 | -2.6
COc1cc(/C=N/NC(N)=S)ccc1OC(=O)c1ccc(C)cc1 | -1.9 | 15.4 | 0.5 | -2.8 | 39.1 | -5.8
CCOC(=O)c1c(NC(=O)CSc2ncccn2)sc2c1CCN(Cc1ccccc1)C2 | -1.2 | 55.6* | 1.2 | -1.7 | x | x
COc1ccc(-n2ncc3c2CC(C)(C)CC3NC(=O)C2CCN(C(C)=O)CC2)cc1 (centres undefined) | -4.2 | 0.4 | -0.7 | -0.3 | x | 0.3

Source: PubChem
